# Rows were chosen to be rich in hits. Some 2.2% of all compounds tested hit in one or more screens of this group.
# PABP FP inh: PABP poly(A) RNA binding inhibitors, primary screen, biochemical, fluorescence polarization, uHTS. calls only at 35 µM. AID 2014, 2009. Polyadenylate-binding protein 1 (Homo sapiens), P11940. 290,000 tested, 1% active;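 also: calls also rest on retests at 20 µM and on dose response follow-up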
# VIM-2 inh: VIM-2 metallo-beta-lactamase inhibitors, primary screen, biochemical, epi-absorbance readout, Pseudomonas aeruginosa enzyme; purified VIM-2, nitrocefin hydrolysis, epi-absorbance fluorescence; inhibition, % at 5.6 µM; 290,000 tested, 0.89% active;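 active = inhibition above the mean of all tested compounds plus 3 SD, cutoff set per screening run, cut at about 7.5% in these data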;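 also: red hydrolysis product quenches plate fluorescence so inhibitors raise well fluorescence; 0% = enzyme with DMSO and 100% = DMSO without enzyme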
# IMP-1 inh: IMP-1 metallo-beta-lactamase inhibitors, primary screen, biochemical, epi-absorbance readout, Pseudomonas aeruginosa enzyme; metallo-beta-lactamase IMP-1 (Pseudomonas aeruginosa); purified IMP-1, nitrocefin hydrolysis, epi-absorbance fluorescence; inhibition, % at 5.6 µM; 290,000 tested, 0.45% active; AID 1556, 2009;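 active = inhibition above the mean plus 3 SD of all compounds in the same screening run, cut at about 4.5% in these data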;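 also: 0% = IMP-1 with DMSO and 100% = DMSO wells lacking enzyme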
#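 System: purified IMP-1; amount: IMP-1 0.2 nM before substrate addition; compound: single dose, 5.6 µM; times: 25 °C, 15 min preincubation, 25 min reaction; signal: Epi-absorbance via hydrolysed-nitrocefin quenching of white-plate fluorescence, 480/530 nm, EDTA stop; benchmarks: DMSO with and without IMP-1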
# eIF4H inh: human eIF4H binding inhibitors, primary screen, translation initiation inhibitor project, biochemical, uHTS, fluorescence polarization. Eukaryotic translation initiation factor 4H (Homo sapiens), Q15056. eIF4H fluorescence polarization binding assay. inhibition, % at 35 µM. 290,000 tested, 0.94% active;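 also: calls also rest on retests at 20 µM and on dose response follow-up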
# PABP1 MLLE inh: inhibitors of PABP1 MLLE–PAM2 peptide binding, primary screen, biochemical, fluorescence polarization, FITC-PAM2, GST-MLLE | inhibition, % at 20 µM | 360,000 tested, 0.36% active; in the data active = inhibition above about 35%, passing the limit was not always enough;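 also: plate controls were DMSO wells with GST-MLLE for no effect and wells lacking GST-MLLE protein for full effect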
# * hit, by the source's call; i = inactive; ? = inconclusive; / = no result shown; + = active, no number; ! = a repeat was not active. Unless noted, no rule for the calls is given here.
SMILES,PABP FP inh,VIM-2 inh,IMP-1 inh,eIF4H inh,PABP1 MLLE inh
COc1ccc2c3c1OC1C(O)C=CC4C(C2)[N+](C)(C)CCC341 (centres undefined),+,-1,-3,48,-32
COc1ccc(CC2C(=O)N(C)C(=O)N(C)C2=O)c(OC)c1,i,-3,-2,-3,42*
Cc1cccc(OCCn2cccc2/C=C2/C(=O)NC(=O)N(Cc3ccco3)C2=O)c1,+,3,0,53*,-27
CCC(COC(=O)c1cc(OC)c(OC)c(OC)c1)(c1ccccc1)N(C)C (centres undefined),i,-6,41*,-11,12
O=C1CC(=O)N(c2cccc(C(F)(F)F)c2)C(=O)N1,i,0,-1,6,-20
COC(=O)C1=Nc2ccccc2/C1=C\c1c(O)n(C)c(=O)n(C)c1=O,+,-1,-3,63,-25
CCCCCCC[n+]1ccc(-c2cc[n+](CCCCCCC)cc2)cc1,i,-1,5.0*,6,-107
COc1cccc(N2C(=O)NC(=O)/C(=C/c3ccc([N+](=O)[O-])s3)C2=O)c1,+,0,-1,51,14
CC(=O)Nc1ccc(OC(=O)N(C)c2ccccc2)cc1,i,-1,-2,+,12
COc1cc2c(cc1O)C[C@H]1NCCc3cc4c(c-2c31)OCO4,+,2,-3,64*,-6
COC(=O)C1=C(c2ccccc2OCc2ccccc2)C[C@@H]2CC[C@H]1N2C(=O)NCCOc1ccc(OC)cc1,/,/,/,/,9
CCN1/C(=C\C=C\C2=[N+](CC)c3ccccc3C2(C)C)C(C)(C)c2ccccc21,?,5,5.5*,?,i
O=Cc1cn(CCCOc2ccccc2)c2ccccc12,+,-1,-3,?,-14
NC(=S)c1cn(C2OC(CO)C(O)C2O)c2ncnc(N)c12 (centres undefined),i,0,12*,-3,43*
ClC1=CCC2CN(CCN3CCCCC3)CC2C1 (centres undefined),i,/,/,-2,-9
O=C1NC(=O)N(Cc2ccco2)C(=O)/C1=C\c1cccn1CCOc1ccc(Cl)cc1,i,-2,-5,?,-21
O=C1OC(c2ccc([N+](=O)[O-])cc2)=N/C1=C/N1CC2CC(C1)c1cccc(=O)n1C2 (centres undefined),i,-2,-4,-6,-30
C[C@@H]1CC2(CCCC[N+]2(C)C)C[C@H]1C,i,-1,-1,-4,-124
NC(=O)OCCSc1nnc(-c2cccc(C(N)=S)c2)o1,i,3,1,2,41*
O=C(CNS(=O)(=O)c1ccc(Br)s1)N1CCC2(CC1)OCCO2,i,0,-1,-7,-6
O=C1CC(=O)N(c2cccc(Br)c2)C(=O)N1,+,-3,-1,77,-37
O=C1NC(=O)N(Cc2ccco2)C(=O)/C1=C/c1ccc(-c2cccc([N+](=O)[O-])c2)o1,+,2,-4,78*,0
CCOc1ccc(-n2c(O)c(C=NCCN3CCNCC3)c(=O)[nH]c2=O)cc1,+,-2,-5,+,1
CC(C)[N+](C)(CCC(C(N)=O)(c1ccccc1)c1ccccc1)C(C)C,i,-2,-1,12*,-28
CCCCn1c(O)c(C(CC)=NC(C)c2ccccc2)c(=O)[nH]c1=O (centres undefined),i,-3,0,-11,-8
SMILES,PABP FP inh,VIM-2 inh,IMP-1 inh,eIF4H inh,PABP1 MLLE inh
CN1CCC2(CC1)C(C#N)=C(N)NC(S)=C2C#N,+,0,-1,55*!,-70
COc1ccc(N2C(=O)NC(=O)/C(=C\c3ccc([N+](=O)[O-])s3)C2=O)cc1,i,-1,2,46,5
COc1ccccc1N1C(=O)NC(=O)/C(=C/c2ccc([N+](=O)[O-])s2)C1=O,+,-3,1,51*,/
CC(=O)c1c(O)n(-c2cccc(Cl)c2)c(=O)[nH]c1=O (tested in a mixture with another compound),+,-2,-4,112*,-57
CCC(=O)C(CCN1CCOCC1)(c1ccccc1)c1ccccc1,/,/,/,/,-6
COc1ccc(CC2C(=O)NC(=O)NC2=O)c(OC)c1,i,-1,-1,8,5
Cc1c(/C=N/O)c2ccccc2n1C,i,-2,-3,8,7
S=C(c1ccc(Cl)cc1)N1CCOCC1,i,-1,0,-14,44*
O=C(O)C1=CC2c3ccccc3C1c1ccccc12,i,-3,-4,3,0
CCCCn1c(O)c(C(C)=NC(C)c2ccccc2)c(=O)[nH]c1=O (centres undefined),+,-4,-4,+,-3
Nc1ccc2c3c(cccc13)CC2,+,2,3,70*,93
NCCc1ccc(S(N)(=O)=O)cc1,+,-2,-1,+,-2
CCN(CC)CCNC(=O)c1c(O)c2ccccc2n(Cc2ccccc2)c1=O,i,4,-1,-5,-5
CCN(CC)CCCNC(=O)c1c(O)c2ccccc2n(Cc2ccccc2)c1=O,i,12*,-3,5,3
CN1CC[C@]23c4c5ccc(O)c4OC2[C@H](O)C=CC3[C@H]1C5 (some centres undefined),/,/,/,/,0
COc1ccccc1OP(=O)(Nc1cccnc1)Oc1ccccc1OC,i,-3,-6,6,-1
CCCCC12CNCC(C)(CNC1)C2=O,i,-1,-2,0,-8
Nc1ncnc2c1ccn2[C@@H]1O[C@H](CO)[C@@H](O)[C@H]1O,/,/,/,/,-1
Cc1nn(Cc2ccccc2)c(C)c1C=C1C(=O)NC(=O)NC1=O,?,-3,-2,?,6
Cc1ccccc1N1C(=O)CC(=O)N(c2ccccc2C)C1=O,i,1,0,?,-25
COc1ccc(C=C2C(=O)N(C)C(=O)N(C)C2=O)cc1CSc1ccccn1,+,0,0,?,12
CCN(CC)P(=O)(NC(=O)c1cccn1C)N(CC)CC,?,-3,0,4.4*,-13
Cc1ccc(N=Cc2c(O)n(C)c(=O)n(C)c2=O)cc1,i,2,-6,-7,-7
O=c1[nH]c(=O)n(-c2ccccc2)c(O)c1/C=C/C=Nc1ccccc1,i,3,4,?,-150
CCC1(CC)C(=O)N(C)C(=O)NC1=NC,i,0,-2,-25,-1
Cc1nc2sccc2c(=O)n1-c1ccccc1Cl,i,-1,-2,2,-6
COCCCN1CCN(c2nnc3n2-c2sc(Br)cc2C(c2ccccc2Cl)=NC3)CC1,i,-4,8.3*,6,0
COc1ccc(-n2c(O)c(/C=C/C=Nc3ccccc3)c(=O)[nH]c2=O)cc1,?,5,9.4*,?,-137
